Source: PubChem
MPTP inh: inhibitors of mitochondrial permeability transition pore. isolated mouse mitochondria, Ca2+ swelling absorbance, 30 min. inhibition, % at 10 µM. hit rate 1.4% among 360,000;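 active = inhibition of 50% or more, scaled per plate between neutral and stimulator controls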;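 also: 0% = DMSO wells given calcium and 100% = 1 mM EGTA wells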
SKN-1 inh: C. elegans SKN-1 inhibition; C. elegans VP596 Pgst-4::GFP/RFP ratio, acrylamide-induced, 24 h; inhibition, % at 21.8 µM; hit rate 0.49% among 360,000; AID 624304;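 active = interference check ratio from 0.5 to 1.5 plus GFP to RFP signal ratio inhibition reaching or exceeding a fixed threshold, cut at about 30% in these data, passing the limit was not always enough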
ADAM10 inh: inhibits human ADAM10. inhibition, % at 7 µM. hit rate 0.62% among 370,000. recombinant ADAM10, EDANS/DABCYL FRET peptide cleavage, 3 h. O14672;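 active = inhibition above a per-campaign cutoff equal to the mean of compounds falling between control-based bounds plus 3 SD, cut at about 20% in these data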;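 also: 0% = DMSO wells while the 100% control is not disclosed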
Target sequence (O14672 214-748 limits assumed): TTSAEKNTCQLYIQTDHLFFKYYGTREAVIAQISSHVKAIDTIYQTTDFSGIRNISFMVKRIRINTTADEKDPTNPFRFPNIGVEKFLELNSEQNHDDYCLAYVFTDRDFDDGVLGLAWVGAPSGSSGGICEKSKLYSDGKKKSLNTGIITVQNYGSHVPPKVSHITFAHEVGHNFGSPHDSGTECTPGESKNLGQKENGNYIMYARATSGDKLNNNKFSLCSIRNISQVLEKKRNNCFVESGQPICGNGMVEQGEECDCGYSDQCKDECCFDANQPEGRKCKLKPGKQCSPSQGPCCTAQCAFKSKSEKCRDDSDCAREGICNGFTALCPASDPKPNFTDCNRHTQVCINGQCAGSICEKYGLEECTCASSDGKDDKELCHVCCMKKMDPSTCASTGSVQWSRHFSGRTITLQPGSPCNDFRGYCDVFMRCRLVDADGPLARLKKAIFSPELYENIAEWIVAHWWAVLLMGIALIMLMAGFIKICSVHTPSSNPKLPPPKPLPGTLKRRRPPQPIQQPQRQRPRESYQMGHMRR
MT1-MMP act inh: blocks activation of human MT1-MMP; HT1080 RFP-PRO-GFP cells, GFP/RFP ratio fluorescence, overnight; percent of plate control window, DMSO zero; GFP/RFP ratio change, % at 20 µM; hit rate 0.061% among 360,000; AID 651647;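 active = GFP/RFP ratio change of at least 30% with cell ATP level not reduced by more than half and red fluorescence within 50% of control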
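Assay system: HT1080 RFP-PRO-GFP cells. Benchmarks: DMSO vehicle wells and RFP-L50D-GFP reporter cell wells. Times: overnight cell settling, then overnight compound exposure, 37 °C, 5% CO2. Compound: 20 µM single dose, 1% DMSO. Read-out basis: GFP/RFP fluorescence ratio.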
ADAM17 inh: inhibits human ADAM17. P78536. recombinant ADAM17, EDANS/DABCYL FRET peptide cleavage. inhibition, % at 6.95 µM. hit rate 0.83% among 370,000. AID 720648;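 active = inhibition above the mean of compounds lying between control limits plus 3 SD, set per campaign, cut at about 8.5% in these data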;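 also: 0% = DMSO-only wells as the low control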
GRIN3A LBD mod: modulates the human NR3A ligand-binding domain; Tm shift relative to glycine control, % at 25 µM; hit rate 2.5% among 340,000; NR3A LBD differential scanning fluorimetry, Tm shift; 0% = protein alone, 100% = glycine-bound protein;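 active = melting temperature shift of at least 10% of the positive control shift, at one fixed dose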
Numbers without * were called inactive. Rows were chosen to be rich in hits. Some 4.7% of all compounds tested hit in one or more screens of this group.

What do the screens show for `CN(C)N1C(=O)CC(C)(c2ccc([N+](=O)[O-])cc2)C1=O` (configuration not stated)?
MPTP inh: 0; SKN-1 inh: -5; ADAM10 inh: 4; MT1-MMP act inh: 2; ADAM17 inh: -3; GRIN3A LBD mod: -1

How did Cc1ccc(OCCC(=O)NNC(=O)c2cc(C)oc2C)cc1 do in these assays?
MPTP inh: 0; SKN-1 inh: -5; ADAM10 inh: -3; MT1-MMP act inh: -2; ADAM17 inh: -3; GRIN3A LBD mod: 3

What do the screens show for `COc1ccc(CCN(C)C(=O)COc2ccc(C(=O)c3ccccc3)cc2)cc1OC`?
MPTP inh: -1; SKN-1 inh: -3; ADAM10 inh: -4; MT1-MMP act inh: 1; ADAM17 inh: -3; GRIN3A LBD mod: 0

Results for COc1ccc(CN2C(=O)c3ccccc3C2C(=O)NCc2cccnc2)c(OC)c1 (configuration not stated) ?
MPTP inh: -1; SKN-1 inh: 8; MT1-MMP act inh: 2; GRIN3A LBD mod: -1

What do the screens show for `CCCCCCn1c(N2CCN(c3cccc(Cl)c3)CC2)nc2c1c(=O)[nH]c(=O)n2C`?
MPTP inh: -9; SKN-1 inh: 38*; ADAM10 inh: -6; MT1-MMP act inh: 4; ADAM17 inh: -2; GRIN3A LBD mod: 14*

What do the screens show for `O=C(Sc1ccc(Cl)cc1)c1ccccn1`?
MPTP inh: -1; SKN-1 inh: 55*; ADAM10 inh: 3; MT1-MMP act inh: -6; ADAM17 inh: -3; GRIN3A LBD mod: 2

How did CC(=O)Nc1ccc(NC(=O)c2ccc(COc3ccc(C)cc3)o2)cc1 do in these assays?
MPTP inh: 4; SKN-1 inh: 19; ADAM10 inh: -54; MT1-MMP act inh: 3; ADAM17 inh: -22; GRIN3A LBD mod: 5

What do the screens show for `Clc1cc(-c2ccccc2)nc(-c2ccccc2)n1`?
MPTP inh: 0; SKN-1 inh: 20; ADAM10 inh: 6; MT1-MMP act inh: -2; ADAM17 inh: 1; GRIN3A LBD mod: 2

How did CCOc1ccc(CNC(=S)N/N=C\c2ccc([N+](=O)[O-])cc2)cc1 do in these assays?
MPTP inh: 3; SKN-1 inh: 9; ADAM10 inh: -6; MT1-MMP act inh: 0; ADAM17 inh: 0; GRIN3A LBD mod: 24*

Results for O=C(CCc1ccccc1)Nc1cc(NC(=O)CCc2ccccc2)cc(C(=O)O)c1 ?
MPTP inh: -1; SKN-1 inh: -3; ADAM10 inh: -8; MT1-MMP act inh: 2; ADAM17 inh: -2; GRIN3A LBD mod: 17*

How did Cc1ccc(S(=O)(=O)N(C)c2ccc(OCc3cccc(C)c3)cc2)cc1 do in these assays?
MPTP inh: -1; SKN-1 inh: 4; ADAM10 inh: 2; MT1-MMP act inh: -7; ADAM17 inh: 3; GRIN3A LBD mod: 8

Results for Clc1ccc(-c2csc(-c3cccnc3)n2)s1 ?
MPTP inh: -1; SKN-1 inh: 92*; ADAM10 inh: -21; MT1-MMP act inh: 5; ADAM17 inh: -8; GRIN3A LBD mod: -5

Results for COc1ccc(C(C(=O)NCc2ccccc2)N(C(=O)c2snc(C(N)=O)c2N)C2CCCC2)cc1O (configuration not stated) ?
MPTP inh: -1; SKN-1 inh: 7; ADAM10 inh: -48; MT1-MMP act inh: -1; ADAM17 inh: -18; GRIN3A LBD mod: 0

How did COc1ccc(Nc2cc(C(=O)NCCCN3CCOCC3)c3ccccc3n2)cc1 do in these assays?
MPTP inh: -1; SKN-1 inh: -1; ADAM10 inh: 3; MT1-MMP act inh: -3; ADAM17 inh: -2; GRIN3A LBD mod: 1

Results for Cc1onc(-c2ccccc2)c1C(=O)OCC(=O)Nc1ccc(Cl)cc1 ?
MPTP inh: 8; SKN-1 inh: 4; ADAM10 inh: 12; MT1-MMP act inh: 13; ADAM17 inh: 8; GRIN3A LBD mod: 2

Results for COc1ccc(C(=O)Nc2ccc3c(c2)OCCO3)cc1Br ?
MPTP inh: 0; SKN-1 inh: -16; ADAM10 inh: 0; MT1-MMP act inh: -1; ADAM17 inh: 0; GRIN3A LBD mod: 5

How did O=C(Nc1ccc(F)cc1)Nc1sccc1-c1nc2ccccc2s1 do in these assays?
MPTP inh: 44; SKN-1 inh: 11; ADAM10 inh: -63; MT1-MMP act inh: -1; ADAM17 inh: -25; GRIN3A LBD mod: 31*

What do the screens show for `CC(C)(C)c1ccc(NC(=O)CSc2nnc(-c3n[nH]c4ccccc34)o2)cc1`?
MPTP inh: 41; SKN-1 inh: 0; ADAM10 inh: 12; MT1-MMP act inh: 1; ADAM17 inh: 7; GRIN3A LBD mod: 175*

Results for N#CCC(=O)Nc1ccc(C(=O)OCc2ccccc2Oc2ccccc2)cc1 ?
MPTP inh: 2; SKN-1 inh: 9; ADAM10 inh: 6; MT1-MMP act inh: -6; ADAM17 inh: -2; GRIN3A LBD mod: 17*

What do the screens show for `CNCC(=O)Nc1c(C)n[nH]c1C`?
MPTP inh: 3; SKN-1 inh: 1; ADAM10 inh: -3; MT1-MMP act inh: 3; ADAM17 inh: 4; GRIN3A LBD mod: 14*

How did CCOc1cccc(C(=O)NC(=S)Nc2cccc(NC(=O)c3ccccc3Cl)c2)c1 do in these assays?
MPTP inh: 1; SKN-1 inh: 7; ADAM10 inh: 8; MT1-MMP act inh: 8; ADAM17 inh: -5; GRIN3A LBD mod: 16*

What do the screens show for `O=C(NC1CCN(Cc2ccccc2)CC1)c1cccc(S(=O)(=O)Nc2cc(C(F)(F)F)ccc2Cl)c1`?
MPTP inh: 4; SKN-1 inh: 9; ADAM10 inh: -2; MT1-MMP act inh: 1; ADAM17 inh: 5; GRIN3A LBD mod: 2

Results for COc1ccc(OCCN(C)C(=O)c2cccc(S(=O)(=O)N(C)c3ccccc3)c2)cc1 ?
MPTP inh: -1; SKN-1 inh: 37*; ADAM10 inh: -1; MT1-MMP act inh: 3; ADAM17 inh: 2; GRIN3A LBD mod: 1

Results for COc1ccc(-c2nc(SCC(=O)Nc3nccs3)c(-c3ccc(Cl)cc3)[nH]2)cc1 ?
MPTP inh: 1; SKN-1 inh: 25; ADAM10 inh: -6; MT1-MMP act inh: -5; ADAM17 inh: 1; GRIN3A LBD mod: 15*

Results for CCOC(=O)CSc1nc2ccccc2c(=O)n1CCN1CCOCC1 ?
MPTP inh: 0; SKN-1 inh: 36*; ADAM10 inh: -16; MT1-MMP act inh: 0; ADAM17 inh: -6; GRIN3A LBD mod: 0

Results for BrCCOCCOc1ccc2ccccc2c1 ?
MPTP inh: 0; SKN-1 inh: 19; ADAM10 inh: 2; MT1-MMP act inh: 0; ADAM17 inh: 3; GRIN3A LBD mod: 1

What do the screens show for `CSc1nc(Oc2ccccc2)c2sccc2n1`?
MPTP inh: 0; SKN-1 inh: -6; ADAM10 inh: 3; MT1-MMP act inh: 5; ADAM17 inh: 0; GRIN3A LBD mod: -1
